According to ChEMBL document CHEMBL1157090, “Diarylheptanoid from Pleuranthodium racemigerum with in vitro prostaglandin E(2) inhibitory and cytotoxic activity” (J Nat Prod, 2010):

How the values were obtained:
PC-3 = experiment: Cytotoxicity against human PC3 cells after 24 hrs by ATPLite assay; assay type: functional, cell-based; details: PC-3, 24 h
How it was run: (§1)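 Cells grown in appropriate medium were exposed to test compounds at five concentrations for 24 h (5% CO2). Viability was read as cellular ATP by ATPLite luciferase luminescence and quantified against an ATP standard curve. Samples were run in triplicate, and IC50 was calculated from the concentration series.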

MCF7 = experiment: Cytotoxicity against human MCF7 cells after 24 hrs by ATPLite assay; assay type: functional, cell-based; details: MCF7, 24 h; how it was run: as §1
NIH3T3 [1] = experiment: Inhibition of PGE2 production in calcium ionophore […] stimulated mouse 3T3 cells after 3 hrs; assay type: functional, cell-based; details: NIH3T3, 3 h
How it was run: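 3T3 cells in DMEM with 10% FBS were seeded at 2 × 10^5 cells/mL, held ~20 h at 37 °C and 5% CO2, then given test substance (DMSO stock, 10 mg/mL) for 3 h. […] (5 mM DMSO stock) was added for 20 min. Supernatant PGE2 was measured by EIA, in triplicate, as % inhibition versus solvent-treated stimulated cells.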

Caco-2 = experiment: Cytotoxicity against human Caco-2 cells after 24 hrs by ATPLite assay; assay type: functional, cell-based; details: Caco-2, 24 h; how it was run: as §1
NIH3T3 [2] = experiment: Cytotoxicity against mouse 3T3 cells after 3 hrs by ATPLite assay; assay type: cell-based; details: NIH3T3, 3 h
HepG2 = experiment: Cytotoxicity against human HepG2 cells after 24 hrs by ATPLite assay; assay type: functional, cell-based; details: HepG2, 24 h; how it was run: as §1
[3] = Cytotoxicity against mouse P388D1 cells after 24 hrs by ATPLite assay; assay type: functional, cell-based; details: P388D1, 24 h; how it was run: as §1

SMILES	IC50 (PC-3) [µM]	IC50 (MCF7) [µM]	IC50 (NIH3T3 [1]) [µM]	IC50 (Caco-2) [µM]	IC50 (NIH3T3 [2]) [µM]	IC50 (HepG2) [µM]	IC50 [3] [µM]
COc1ccc(C/C=C/CCCCc2ccc(O)cc2)cc1	23.6	56.9	34	44.8	52.8	40.6	117
COc1cc(/C=C/C(=O)CC(=O)/C=C/c2ccc(O)c(OC)c2)ccc1O [CURCUMIN]	22.7	51.5	–	48.6	–	43.8	75.7
